{"source": "ChEMBL document CHEMBL1138512", "about": "“A class of 2,4-bisanilinopyrimidine Aurora A inhibitors with unusually high selectivity against Aurora B” (J Med Chem, 2009)", "key": {"Aurora kinase A [1]": {"target": "T1, Aurora kinase A (Homo sapiens, UniProt O14965)", "T1 sequence (O14965 whole entry)": "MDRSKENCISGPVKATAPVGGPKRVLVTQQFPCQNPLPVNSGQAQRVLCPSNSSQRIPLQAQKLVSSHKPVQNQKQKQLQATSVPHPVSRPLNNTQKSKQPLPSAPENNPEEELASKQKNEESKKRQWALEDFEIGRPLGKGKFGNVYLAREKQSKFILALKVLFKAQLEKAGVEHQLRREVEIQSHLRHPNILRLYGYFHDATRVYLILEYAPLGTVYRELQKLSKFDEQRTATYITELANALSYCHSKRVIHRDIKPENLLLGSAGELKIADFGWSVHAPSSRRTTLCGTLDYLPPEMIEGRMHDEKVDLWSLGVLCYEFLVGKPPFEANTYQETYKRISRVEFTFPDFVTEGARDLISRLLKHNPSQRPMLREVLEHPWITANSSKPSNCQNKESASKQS", "experiment": "Inhibition of N-terminal flag-tagged Aurora A expressed in Escherichia coli BL21-DE3 by ELISA"}, "Aurora kinase A [2]": {"target": "T1, Aurora kinase A", "experiment": "Inhibition of Aurora A in human HCT116 cells assessed as complete loss of phospho-Aurora A staining in centrosomes by immunofluorescence assay", "format": "cell-based, HCT-116"}, "HCT-116": {"test_system": "HCT-116", "experiment": "Antiproliferative activity against human HCT116 cells after 4 days by celltiter assay", "format": "functional, cell-based", "conditions": "HCT-116, 96 h"}, "HT-29": {"test_system": "HT-29", "experiment": "Antiproliferative activity against human HT-29 cells after 4 days by celltiter assay", "format": "functional, cell-based", "conditions": "HT-29, 96 h"}, "[3]": {"target": "Cyclin-dependent kinase 2 (Homo sapiens, UniProt P24941)", "experiment": "Inhibition of CDK2/cyclin A"}, "Aurora kinase B [4]": {"target": "T2, Aurora kinase B (Homo sapiens, UniProt Q96GD4)", "T2 sequence (Q96GD4 whole entry)": "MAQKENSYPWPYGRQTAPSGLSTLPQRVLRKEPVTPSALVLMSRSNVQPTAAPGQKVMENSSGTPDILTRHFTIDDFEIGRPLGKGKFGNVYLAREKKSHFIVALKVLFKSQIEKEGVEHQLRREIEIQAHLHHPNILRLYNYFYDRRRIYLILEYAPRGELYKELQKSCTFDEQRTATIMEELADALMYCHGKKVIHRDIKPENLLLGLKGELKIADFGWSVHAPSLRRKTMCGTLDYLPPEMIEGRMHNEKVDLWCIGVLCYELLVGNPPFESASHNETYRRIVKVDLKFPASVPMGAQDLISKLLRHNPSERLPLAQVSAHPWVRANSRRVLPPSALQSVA", "experiment": "Inhibition of Aurora B in human HT29 cells assessed as complete loss of phospho-histone H3 staining by immunofluorescence assay", "format": "cell-based, HT-29", "in_short": "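Immunofluorescence for phospho-S10 histone H3 in HCT116 or HT29 cells, scored visually. Value taken as the lowest inhibitor concentration giving complete loss of staining, so it lies above the IC50. Units µM.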"}, "Aurora kinase B [5]": {"target": "Aurora kinase B (Homo sapiens, UniProt Q96GD4, E161T)", "sequence (Q96GD4 whole entry E161T)": "as the sequence (Q96GD4 whole entry) above, with E161T counted along it", "experiment": "Inhibition of N-terminal flag-tagged Aurora B E161T mutant expressed in Escherichia coli BL21-DE3"}, "Aurora kinase B [6]": {"target": "T2, Aurora kinase B", "experiment": "Inhibition of Aurora B in human HCT116 cells assessed as complete loss of phospho-histone H3 staining by immunofluorescence assay"}, "Aurora kinase B [7]": {"target": "T2, Aurora kinase B", "experiment": "Inhibition of N-terminal flag-tagged Aurora B expressed in Escherichia coli BL21-DE3 by ELISA"}, "Aurora kinase A [8]": {"target": "Aurora kinase A (Homo sapiens, UniProt O14965, T217E)", "sequence (O14965 whole entry I57V/T217E)": "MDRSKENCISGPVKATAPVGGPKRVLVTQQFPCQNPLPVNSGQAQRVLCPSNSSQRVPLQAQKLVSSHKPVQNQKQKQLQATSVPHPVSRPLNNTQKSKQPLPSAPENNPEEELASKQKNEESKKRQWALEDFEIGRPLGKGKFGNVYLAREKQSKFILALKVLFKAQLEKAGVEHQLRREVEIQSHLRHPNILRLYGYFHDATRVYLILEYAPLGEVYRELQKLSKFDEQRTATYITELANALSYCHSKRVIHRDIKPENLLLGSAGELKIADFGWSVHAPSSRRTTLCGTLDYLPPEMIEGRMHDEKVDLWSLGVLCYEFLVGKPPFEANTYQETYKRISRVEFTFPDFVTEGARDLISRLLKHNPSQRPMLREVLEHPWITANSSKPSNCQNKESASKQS", "experiment": "Inhibition of N-terminal flag-tagged Aurora A T217E mutant expressed in Escherichia coli BL21-DE3"}}}
{"smiles": "Oc1ccc(Nc2cc(Cl)nc(Nc3ccc(O)cc3)n2)cc1", "values": [{"measurement": "IC50", "setting": "Aurora kinase A [1]", "value": "> 17000", "unit": "nM"}]}
{"smiles": "CCN1CCN(C(=O)Cc2ccc(Nc3ncc(F)c(Nc4ccc(C(=O)Nc5ccccc5Cl)cc4)n3)cc2)CC1", "values": [{"measurement": "IC50", "setting": "Aurora kinase A [2]", "value": 2500, "unit": "nM"}, {"measurement": "IC50", "setting": "HCT-116", "value": 190, "unit": "nM"}, {"measurement": "IC50", "setting": "HT-29", "value": 2900, "unit": "nM"}, {"measurement": "IC50", "setting": "[3]", "value": "> 16000", "unit": "nM"}, {"measurement": "IC50", "setting": "Aurora kinase B [4]", "value": "> 27000", "unit": "nM"}, {"measurement": "IC50", "setting": "Aurora kinase B [5]", "value": 55, "unit": "nM"}, {"measurement": "IC50", "setting": "Aurora kinase B [6]", "value": "> 50000", "unit": "nM"}, {"measurement": "IC50", "setting": "Aurora kinase A [1]", "value": 3.4, "unit": "nM"}, {"measurement": "IC50", "setting": "Aurora kinase B [7]", "value": 3400, "unit": "nM"}, {"measurement": "IC50", "setting": "Aurora kinase A [8]", "value": 2000, "unit": "nM"}]}
{"smiles": "CCCc1cnc(Nc2ccc(O)cc2)nc1Nc1ccc(O)cc1", "values": [{"measurement": "IC50", "setting": "Aurora kinase A [1]", "value": 11000, "unit": "nM"}]}
{"smiles": "COc1ccc(Nc2ncc(F)c(Nc3ccc(OC)cc3)n2)cc1", "values": [{"measurement": "IC50", "setting": "Aurora kinase A [1]", "value": 130, "unit": "nM"}]}
{"smiles": "CCCNC(=O)c1ccc(Nc2nc(Nc3ccc(O)cc3)ncc2F)cc1", "values": [{"measurement": "IC50", "setting": "Aurora kinase A [1]", "value": 49, "unit": "nM"}]}
{"smiles": "O=C(Nc1ccccc1O)c1ccc(Nc2nc(Nc3ccc(O)cc3)ncc2F)cc1", "values": [{"measurement": "IC50", "setting": "Aurora kinase A [1]", "value": 28, "unit": "nM"}]}
{"smiles": "Oc1ccc(Nc2ncc(C(F)(F)F)c(Nc3ccc(O)cc3)n2)cc1", "values": [{"measurement": "IC50", "setting": "Aurora kinase A [1]", "value": 14, "unit": "nM"}]}
{"smiles": "Cc1ccccc1NC(=O)c1ccc(Nc2nc(Nc3ccc(O)cc3)ncc2F)cc1", "values": [{"measurement": "IC50", "setting": "Aurora kinase A [1]", "value": 20, "unit": "nM"}]}
{"smiles": "NC(=O)c1ccc(Nc2nc(Nc3ccc(O)cc3)ncc2F)cc1", "values": [{"measurement": "IC50", "setting": "Aurora kinase A [1]", "value": 160, "unit": "nM"}]}
{"smiles": "Oc1ccc(Nc2ccnc(Nc3ccc(O)cc3)n2)cc1", "values": [{"measurement": "IC50", "setting": "Aurora kinase A [1]", "value": 490, "unit": "nM"}]}
{"smiles": "O=C(Nc1ccc(Nc2nc(Nc3ccc(O)cc3)ncc2F)cc1)c1ccccc1", "values": [{"measurement": "IC50", "setting": "Aurora kinase A [1]", "value": 18, "unit": "nM"}]}
{"smiles": "O=C(Nc1ccc(Nc2nc(Nc3ccc(O)cc3)ncc2F)cc1)c1ccccc1F", "values": [{"measurement": "IC50", "setting": "Aurora kinase A [1]", "value": 14, "unit": "nM"}]}
{"smiles": "O=C(Nc1ccc(O)cc1)c1ccc(Nc2nc(Nc3ccc(O)cc3)ncc2F)cc1", "values": [{"measurement": "IC50", "setting": "Aurora kinase A [1]", "value": 13, "unit": "nM"}]}
{"smiles": "N#Cc1cnc(Nc2ccc(O)cc2)nc1Nc1ccc(O)cc1", "values": [{"measurement": "IC50", "setting": "Aurora kinase A [1]", "value": 23, "unit": "nM"}]}
{"smiles": "CCc1cnc(Nc2ccc(O)cc2)nc1Nc1ccc(O)cc1", "values": [{"measurement": "IC50", "setting": "Aurora kinase A [1]", "value": 150, "unit": "nM"}]}
{"smiles": "Oc1ccc(Nc2ncc(F)c(Nc3ccc(O)cc3)n2)cc1", "values": [{"measurement": "IC50", "setting": "Aurora kinase A [1]", "value": 30, "unit": "nM"}]}
{"smiles": "Cc1cc(Nc2ccc(O)cc2)nc(Nc2ccc(O)cc2)n1", "values": [{"measurement": "IC50", "setting": "Aurora kinase A [1]", "value": "> 17000", "unit": "nM"}]}
{"smiles": "O=C(Nc1ccc(F)cc1)c1ccc(Nc2nc(Nc3ccc(O)cc3)ncc2F)cc1", "values": [{"measurement": "IC50", "setting": "Aurora kinase A [1]", "value": 25, "unit": "nM"}]}
{"smiles": "Oc1ccc(Nc2ncc(Cl)c(Nc3ccc(O)cc3)n2)cc1", "values": [{"measurement": "IC50", "setting": "Aurora kinase A [1]", "value": 8, "unit": "nM"}]}
{"smiles": "COc1ccc(Nc2nc(Nc3ccc(O)cc3)ncc2F)cc1", "values": [{"measurement": "IC50", "setting": "Aurora kinase A [1]", "value": 78, "unit": "nM"}]}
{"smiles": "Cc1cccc(Nc2nc(Nc3ccc(O)cc3)ncc2F)c1", "values": [{"measurement": "IC50", "setting": "Aurora kinase A [1]", "value": 180, "unit": "nM"}]}
{"smiles": "Cc1cnc(Nc2ccc(O)cc2)nc1Nc1ccc(O)cc1", "values": [{"measurement": "IC50", "setting": "Aurora kinase A [1]", "value": 34, "unit": "nM"}]}
{"smiles": "Cc1cccc(Nc2ncc(F)c(Nc3cccc(C)c3)n2)c1", "values": [{"measurement": "IC50", "setting": "Aurora kinase A [1]", "value": 680, "unit": "nM"}]}
